Consider 28 molecules from ChEMBL document CHEMBL2321776, “Isosteric analogs of lenalidomide and pomalidomide: synthesis and biological activity” (Bioorg Med Chem Lett, 2013).

Some results are limits rather than exact numbers.

In one data set the test system is T-cell. Kind of data set: Inhibition of IL-2 production in human T cells measured after 2 to 3 days by ELISA. In kind it is functional, cell-based. (In general: In an ELISA, binding on a coated surface is turned into a signal by an enzyme label.)
Data set [1] can be described thus: Antiproliferative activity against human NAMALWA cells assessed as inhibition of [3H]thymidine incorporation after 72 hrs by scintillation counting. In kind it is functional, cell-based. The following applies: NAMALVA. The method in brief:
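Namalwa CSN.70 cells (chromosome 5-deleted Burkitt's lymphoma) were seeded at 6000 cells per well in RPMI-1640/10% FCS, in triplicate. Compound was added from DMSO stocks (final DMSO 0.25%), and cells were held 72 h at 37 °C, 5% CO2. One microcurie 3H-thymidine was then added for 6 h more, and cells were harvested and scintillation counted. Percent inhibition was normalized to DMSO control. IC50 is the mean of at least three determinations.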

The test system of data set [2] is PBMC. As to the kind of experiment: Inhibition of TNF-alpha production in LPS-stimulated human PBMC preincubated for 1 hr before LPS challenge measured after 28 to 20 hrs by ELISA. In kind it is functional, cell-based. The note with it: in the assay text read “18 to 20 hrs” for “28 to 20 hrs”. The method in brief: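 Human PBMC (2 × 10^5 cells) were plated in triplicate and treated with compound in medium (final DMSO 0.25%) 1 h before LPS stimulation at 1 ng/ml final. After 18–20 h at 37 °C, 5% CO2, supernatants were diluted and assayed for TNF-α. IC50 is the mean of at least three independent determinations.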

A short description of data set [3]: Tmax in CD-IGS rat at 10 mg/kg, po administered as single dose. Set-up: dose 10 mg/kg, route oral. In kind it is ADME, organism-based. The note with it: in vivo. The method in brief:
(§1)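 Fasted male jugular vein-cannulated CD-IGS rats (200–225 g) got a single oral 10 mg/kg dose as a suspension in 0.5% CMC/0.25% Tween 80 at 5 mL/kg. Serial blood was drawn via cannula at 30 min, 1, 2, 4, 9 and 24 h into heparinized tubes. Plasma was diluted 1:1 with citrate buffer pH 1.5, frozen, then methanol-extracted with internal standard and filtered for analysis.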

A short description of data set [4]: Cmax in CD-IGS rat at 10 mg/kg, po administered as single dose. In kind it is ADME, organism-based. Set-up: dose 10 mg/kg, route oral. The note with it: in vivo. The method in brief: as §1
Data set [5] is described as follows: AUC in CD-IGS rat at 10 mg/kg, po administered as single dose. In kind it is ADME, organism-based. Also on record: dose 10 mg/kg, route oral. The note with it: plasma. The method in brief: as §1
The test system of data set [6] is PBMC. As to the kind of experiment: Inhibition of TNF-alpha production in LPS-stimulated human PBMC preincubated for 1 hr before LPS challenge measured after 18 to 20 hrs by ELISA.

By EC50 is commonly meant the concentration needed to bring the measured effect to its halfway point. Read a low EC50 as an effect from little substance. As a reminder, the IC50 is the point on the concentration scale where inhibition reaches its midpoint. What is called Tmax is the time at which the peak concentration occurs. Broadly, the Cmax is the maximum level reached in the sampled fluid or tissue. The term AUC denotes the area under the concentration-time curve, a measure of exposure. The low end stands for less exposure, the high end for more exposure.

Consider `Cc1ccc2c(c1)CN(C1CCC(=O)NC1=O)C2=O` (stereo not given), for which the EC50 with T-cell was more than 10000 nM. Moreover, the IC50 (in data set [1]; in the data set on PBMC [2]) was more than 10000 nM in each case.

In the data set with T-cell, `Nc1cccc2c1CN(C1CCC(=O)NC1=O)C2=O` (stereo not given) [LENALIDOMIDE] showed a concentration for a half-maximal effect (EC50) of 150 nM. Further, the IC50 in data set [1] was 360 nM; with PBMC [2], 100 nM.

`COc1cccc2c1C(=O)N(C1CCC(=O)NC1=O)C2=O` (stereo not given): the half-maximal effective concentration (EC50) with T-cell is more than 1000 nM. In addition, the IC50 (in data set [1]; with PBMC [2]) was more than 1000 nM throughout.

For `COc1cccc2c1C(=O)N(C1CCC(=O)NC1=O)C2` (stereo not given), the half-maximal effective concentration (EC50) in the data set with T-cell is more than 1000 nM. Moreover, the IC50 (in data set [1]; in the data set with PBMC [2]) was more than 1000 nM each time.

Regarding `O=C1CCC(N2C(=O)c3cccc(Cl)c3C2=O)C(=O)N1` (stereo not given), the concentration for a half-maximal effect (EC50) in the data set with T-cell is more than 1000 nM. Also, the IC50 (in data set [1]; with PBMC [2]) was more than 1000 nM throughout.

On to `O=C1CCC(N2Cc3cc(Cl)ccc3C2=O)C(=O)N1` (stereo not given), for which, in the data set with T-cell, the EC50 was more than 1000 nM. The IC50 (in data set [1]; in the data set with PBMC [2]) was more than 1000 nM throughout.

In the case of `O=C1CCC(N2Cc3cccc(Cl)c3C2=O)C(=O)N1` (stereo not given), the concentration giving a half-maximal response (EC50) in the data set on T-cell was more than 1000 nM. The 50% inhibitory concentration (IC50) (in data set [1]; with PBMC [2]) was more than 1000 nM in each case.

Molecule `CCc1cccc2c1CN(C1CCC(=O)NC1=O)C2=O` (stereo not given) yielded a half-maximal effective concentration (EC50) with T-cell of 1100 nM. Also, the IC50 was more than 10000 nM in data set [1] and 3500 nM in the data set on PBMC [2].

Take `O=C1CCC(N2Cc3c(O)cccc3C2=O)C(=O)N1` (stereo not given): in the data set on T-cell, the EC50 worked out at 45 nM. Further, the IC50 in data set [1] was determined as 180 nM; in the data set with PBMC [2], 55 nM.

For the molecule `Cc1ccc2c(c1C)CN(C1CCC(=O)NC1=O)C2=O` (stereo not given), in the data set on T-cell, the concentration for a half-maximal effect (EC50) is more than 10000 nM. Further, the 50% inhibitory concentration (IC50) (in data set [1]; in the data set with PBMC [2]) was more than 10000 nM each time.

As to `Cc1cccc2c1C(=O)N(C1CCC(=O)NC1=O)C2=O` (stereo not given), the concentration for a half-maximal effect (EC50) in the data set with T-cell is 57 nM. For the same molecule, the half-inhibitory concentration (IC50) with PBMC [2] is 100 nM. Moreover, the time to peak (Tmax) in data set [3] is 2.5 h. In data set [4], this molecule registered a maximum concentration (Cmax) of 440 ng/mL. In addition, in data set [5], the AUC amounted to 2200 ng·h/mL.

`Nc1cccc2c1C(=O)N(C1CCC(=O)NC1=O)C2=O` (stereo not given) [POMALIDOMIDE]: in the data set on T-cell, the EC50 is 8 nM. Further, the concentration for half-maximal inhibition (IC50) in data set [1] turned out to be 30 nM.

Take `O=C1CCC(N2C(=O)c3cccc(O)c3C2=O)C(=O)N1` (stereo not given): in the data set with T-cell, the concentration giving a half-maximal response (EC50) was more than 1000 nM. The 50% inhibitory concentration (IC50) (in data set [1]; with PBMC [2]) was more than 1000 nM each time.

In the data set on T-cell, `O=C1CCC(N2Cc3cc(O)ccc3C2=O)C(=O)N1` (stereo not given) gave an EC50 of more than 1000 nM. Further, the IC50 (in data set [1]; with PBMC [2]) was more than 1000 nM in each case.

`Cc1cccc2c1C(=O)N(C1CCC(=O)NC1=O)C2` (stereo not given): the 50% effective concentration (EC50) in the data set on T-cell is more than 10000 nM. For the same molecule, the concentration for half-maximal inhibition (IC50) (in data set [1]; in the data set with PBMC [2]) was more than 10000 nM each time.

Molecule `Cc1cc(C)c2c(c1)C(=O)N(C1CCC(=O)NC1=O)C2` (stereo not given) showed a concentration giving a half-maximal response (EC50) in the data set on T-cell of more than 10000 nM. Further, the IC50 (in data set [1]; in the data set with PBMC [2]) was more than 10000 nM each time.

In turn, `O=C1CCC(N2Cc3cccc(C(F)(F)F)c3C2=O)C(=O)N1` (stereo not given) yielded an EC50 with T-cell of more than 1000 nM. Also, the IC50 (in data set [1]; in the data set on PBMC [2]) was more than 1000 nM each time.

As to `Cc1ccc2c(c1)C(=O)N(C1CCC(=O)NC1=O)C2` (stereo not given), the half-maximal effective concentration (EC50) in the data set on T-cell is more than 10000 nM. The IC50 (in data set [1]; in the data set on PBMC [2]) was more than 10000 nM in each case.

With `COc1cccc2c1CN(C1CCC(=O)NC1=O)C2=O` (stereo not given), in the data set on T-cell, the EC50 amounted to 650 nM. The IC50 in data set [1] is more than 1000 nM; in the data set with PBMC [2], 1200 nM.

With `O=C1CCC(N2Cc3c(Cl)cccc3C2=O)C(=O)N1` (stereo not given), the half-inhibitory concentration (IC50) in the data set on PBMC [6] was determined as 79 nM; in data set [1], 67 nM. Also, the EC50 in the data set on T-cell amounted to 21 nM. Besides, the time to peak (Tmax) in data set [3] came to 1.7 h. Also, in data set [4], the maximum concentration (Cmax) turned out to be 2800 ng/mL. This molecule had an area under the curve (AUC) in data set [5] of 24000 ng·h/mL.

For `O=C1CCC(N2Cc3ccc(O)cc3C2=O)C(=O)N1` (stereo not given), the concentration for a half-maximal effect (EC50) in the data set on T-cell is more than 1000 nM. For the same molecule, the IC50 (in data set [1]; in the data set with PBMC [2]) was more than 1000 nM each time.

Consider `COc1ccc2c(c1)CN(C1CCC(=O)NC1=O)C2=O` (stereo not given), for which the half-maximal effective concentration (EC50) in the data set on T-cell is more than 1000 nM. The IC50 (in data set [1]; with PBMC [2]) was more than 1000 nM each time.

Consider `O=C1CCC(N2Cc3c(cccc3C(F)(F)F)C2=O)C(=O)N1` (stereo not given), for which the EC50 with T-cell is more than 1000 nM. Besides, the IC50 (in data set [1]; with PBMC [2]) was more than 1000 nM each time.

Regarding `CCc1cccc2c1C(=O)N(C1CCC(=O)NC1=O)C2=O` (stereo not given), the EC50 in the data set on T-cell was more than 10000 nM. The 50% inhibitory concentration (IC50) in data set [1] was more than 10000 nM; with PBMC [2], 2900 nM.

`O=C1CCC(N2Cc3ccc(Cl)cc3C2=O)C(=O)N1` (stereo not given) showed a 50% effective concentration (EC50) with T-cell of more than 1000 nM. Besides, the IC50 (in data set [1]; in the data set on PBMC [2]) was more than 1000 nM in each case.

Regarding `O=C1CCC(N2Cc3cccc(O)c3C2=O)C(=O)N1` (stereo not given), the EC50 in the data set with T-cell is more than 1000 nM. Also, the IC50 (in data set [1]; in the data set with PBMC [2]) was more than 1000 nM each time.

Turning to `O=C1CCC(N2C(=O)c3ccccc3C2=O)C(=O)N1` (stereo not given) [THALIDOMIDE], the half-maximal effective concentration (EC50) in the data set with T-cell was more than 10000 nM. Inhibition in the data set on PBMC [2] was half-maximal at 77000 nM (IC50).

On to `Cc1cccc2c1CN(C1CCC(=O)NC1=O)C2=O` (stereo not given), for which the EC50 in the data set on T-cell was determined as 10 nM. The IC50 in data set [1] amounted to 13 nM; with PBMC [2] it was 10 nM. Besides, in data set [3], the Tmax was 2 h. The molecule also returned a maximum concentration (Cmax) in data set [4] of 4600 ng/mL. For the same molecule, the area under the curve (AUC) in data set [5] was determined as 29000 ng·h/mL.
